From the M2OR odorant receptor database
Residue numbers refer to the chain shown, from its start.

Columns and labels:
Conditions in all cases: stereoisomer not certain
[1] = tested on: T1, O5AP2 A105T
T1 sequence (whole entry): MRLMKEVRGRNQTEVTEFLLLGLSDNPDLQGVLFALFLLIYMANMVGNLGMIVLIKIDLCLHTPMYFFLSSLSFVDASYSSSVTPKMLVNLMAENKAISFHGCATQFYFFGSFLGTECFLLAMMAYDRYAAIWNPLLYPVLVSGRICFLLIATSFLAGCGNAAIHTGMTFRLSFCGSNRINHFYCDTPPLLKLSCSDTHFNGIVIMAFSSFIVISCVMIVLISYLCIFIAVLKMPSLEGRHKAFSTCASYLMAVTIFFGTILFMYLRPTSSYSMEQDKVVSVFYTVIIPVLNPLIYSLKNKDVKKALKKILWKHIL
How it was run: (§1)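 Each receptor–molecule pair is labelled responsive or non-responsive (inactive) according to whether the original authors judged the measured signal statistically different from baseline. The data were taken from the main text and supplementary material of published papers and checked for typos and inconsistencies. Assay methods differed by source, with transient luciferase assays in mammalian cell lines being common.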

[2] = tested on: T2, O5AU1
T2 sequence (whole entry): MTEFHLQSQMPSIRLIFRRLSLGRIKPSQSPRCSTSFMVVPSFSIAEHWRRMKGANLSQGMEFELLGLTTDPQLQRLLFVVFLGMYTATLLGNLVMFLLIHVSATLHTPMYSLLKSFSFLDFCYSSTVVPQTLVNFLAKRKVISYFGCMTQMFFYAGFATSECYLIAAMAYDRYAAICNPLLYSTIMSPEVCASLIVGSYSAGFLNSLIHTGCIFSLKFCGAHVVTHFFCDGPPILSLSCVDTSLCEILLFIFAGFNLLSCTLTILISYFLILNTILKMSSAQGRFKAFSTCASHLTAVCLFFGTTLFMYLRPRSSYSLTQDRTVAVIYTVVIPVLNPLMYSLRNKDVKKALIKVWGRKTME
How it was run: as §1

[3] = tested on: T3, O5H14
T3 sequence (whole entry): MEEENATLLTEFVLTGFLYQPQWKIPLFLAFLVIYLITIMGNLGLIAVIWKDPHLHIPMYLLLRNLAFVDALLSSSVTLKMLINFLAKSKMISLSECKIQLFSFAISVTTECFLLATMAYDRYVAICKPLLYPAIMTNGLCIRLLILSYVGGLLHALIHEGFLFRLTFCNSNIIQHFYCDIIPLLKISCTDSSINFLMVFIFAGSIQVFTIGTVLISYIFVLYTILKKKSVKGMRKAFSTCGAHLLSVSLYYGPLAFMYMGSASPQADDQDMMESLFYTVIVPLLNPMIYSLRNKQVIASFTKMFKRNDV
How it was run: as §1

[4] = tested on: T4, O5H15 V108I S148T T167S
T4 sequence (whole entry): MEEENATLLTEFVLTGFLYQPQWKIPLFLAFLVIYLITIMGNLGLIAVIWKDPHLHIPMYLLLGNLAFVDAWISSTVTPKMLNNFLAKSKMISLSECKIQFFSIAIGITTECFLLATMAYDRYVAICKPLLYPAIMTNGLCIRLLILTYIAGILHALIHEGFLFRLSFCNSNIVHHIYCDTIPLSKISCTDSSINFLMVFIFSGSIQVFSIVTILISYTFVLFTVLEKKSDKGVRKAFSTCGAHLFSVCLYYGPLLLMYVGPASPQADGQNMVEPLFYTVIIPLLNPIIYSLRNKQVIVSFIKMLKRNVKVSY
How it was run: as §1

[5] = tested on: T5, O6C65 T222A
T5 sequence (whole entry): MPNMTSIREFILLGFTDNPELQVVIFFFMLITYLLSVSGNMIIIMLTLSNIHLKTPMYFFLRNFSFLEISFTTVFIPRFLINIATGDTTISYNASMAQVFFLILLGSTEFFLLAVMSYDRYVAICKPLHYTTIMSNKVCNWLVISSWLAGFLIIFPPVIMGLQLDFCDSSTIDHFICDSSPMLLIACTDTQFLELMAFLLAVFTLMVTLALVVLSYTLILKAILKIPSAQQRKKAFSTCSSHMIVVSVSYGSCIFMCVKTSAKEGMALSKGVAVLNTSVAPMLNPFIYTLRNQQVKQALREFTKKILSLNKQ
How it was run: as §1

[6] = tested on: T6, O6C70 L181P
T6 sequence (whole entry): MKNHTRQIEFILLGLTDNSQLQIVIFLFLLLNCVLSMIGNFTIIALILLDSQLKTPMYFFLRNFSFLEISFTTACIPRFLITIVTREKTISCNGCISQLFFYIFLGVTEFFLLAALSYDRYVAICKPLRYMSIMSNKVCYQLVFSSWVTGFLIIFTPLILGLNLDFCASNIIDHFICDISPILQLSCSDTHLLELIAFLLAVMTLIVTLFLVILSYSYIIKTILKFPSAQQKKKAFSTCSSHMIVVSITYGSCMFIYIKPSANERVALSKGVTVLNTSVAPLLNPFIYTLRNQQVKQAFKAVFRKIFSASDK
How it was run: as §1

[7] = tested on: T7, O7E24 S193F P242S
T7 sequence (whole entry): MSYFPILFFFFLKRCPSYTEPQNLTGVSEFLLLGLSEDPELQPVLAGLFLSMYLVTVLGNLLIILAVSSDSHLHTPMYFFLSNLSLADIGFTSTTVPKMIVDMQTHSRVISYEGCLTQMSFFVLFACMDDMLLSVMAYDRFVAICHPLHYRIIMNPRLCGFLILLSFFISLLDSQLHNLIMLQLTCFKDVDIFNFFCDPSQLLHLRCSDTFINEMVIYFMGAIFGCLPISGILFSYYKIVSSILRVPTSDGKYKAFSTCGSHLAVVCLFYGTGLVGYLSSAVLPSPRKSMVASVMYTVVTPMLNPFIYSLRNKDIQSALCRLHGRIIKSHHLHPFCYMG
How it was run: as §1

[8] = tested on: T8, O7E24
T8 sequence (whole entry): T7 sequence (whole entry) with F193S
How it was run: as §1

[9] = biological target: T9, OR10A2 (Homo sapiens) (UniProt Q9H208)
T9 sequence (whole entry): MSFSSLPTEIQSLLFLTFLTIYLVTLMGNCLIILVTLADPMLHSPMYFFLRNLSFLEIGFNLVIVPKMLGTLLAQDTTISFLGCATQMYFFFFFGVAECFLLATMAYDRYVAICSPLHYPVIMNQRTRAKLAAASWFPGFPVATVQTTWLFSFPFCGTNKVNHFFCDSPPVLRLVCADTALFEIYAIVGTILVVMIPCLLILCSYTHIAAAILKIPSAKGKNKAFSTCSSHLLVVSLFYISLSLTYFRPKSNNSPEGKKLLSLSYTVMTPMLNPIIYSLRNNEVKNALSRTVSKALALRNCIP
How it was run: as §1

[10] = biological target: T10, OR10A3 (Homo sapiens) (UniProt P58181)
T10 sequence (whole entry): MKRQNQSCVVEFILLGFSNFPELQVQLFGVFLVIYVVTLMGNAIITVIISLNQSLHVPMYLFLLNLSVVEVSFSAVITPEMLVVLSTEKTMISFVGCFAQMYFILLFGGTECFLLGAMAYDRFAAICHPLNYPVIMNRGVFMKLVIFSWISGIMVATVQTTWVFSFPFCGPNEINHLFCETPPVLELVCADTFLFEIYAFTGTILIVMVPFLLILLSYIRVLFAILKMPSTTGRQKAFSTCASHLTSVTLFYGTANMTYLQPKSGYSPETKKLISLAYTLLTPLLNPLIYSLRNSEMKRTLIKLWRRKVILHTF
How it was run: as §1

[11] = biological target: T11, OR10A4 (Homo sapiens) (UniProt Q9H209)
T11 sequence (whole entry): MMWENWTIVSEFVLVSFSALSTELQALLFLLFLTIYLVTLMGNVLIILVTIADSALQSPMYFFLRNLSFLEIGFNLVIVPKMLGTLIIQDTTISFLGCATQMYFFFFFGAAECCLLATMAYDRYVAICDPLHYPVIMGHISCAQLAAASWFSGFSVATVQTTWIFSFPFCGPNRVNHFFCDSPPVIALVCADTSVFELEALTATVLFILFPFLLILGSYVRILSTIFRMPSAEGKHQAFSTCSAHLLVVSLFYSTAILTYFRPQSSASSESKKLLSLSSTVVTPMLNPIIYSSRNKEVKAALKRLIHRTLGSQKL
How it was run: as §1

[12] = biological target: T12, OR10A5 (Homo sapiens) (UniProt Q9H207)
T12 sequence (whole entry): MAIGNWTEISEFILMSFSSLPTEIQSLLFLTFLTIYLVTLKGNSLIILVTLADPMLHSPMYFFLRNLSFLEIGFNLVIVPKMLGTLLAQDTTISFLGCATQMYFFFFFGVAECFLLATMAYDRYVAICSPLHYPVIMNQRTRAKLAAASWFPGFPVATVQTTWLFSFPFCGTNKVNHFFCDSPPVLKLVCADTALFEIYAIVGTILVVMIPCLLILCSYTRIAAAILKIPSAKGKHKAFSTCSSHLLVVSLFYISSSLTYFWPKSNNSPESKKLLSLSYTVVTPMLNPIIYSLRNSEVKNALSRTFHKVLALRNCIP
How it was run: as §1

[13] = biological target: T13, OR10A6 (Homo sapiens) (UniProt Q8NH74)
T13 sequence (whole entry): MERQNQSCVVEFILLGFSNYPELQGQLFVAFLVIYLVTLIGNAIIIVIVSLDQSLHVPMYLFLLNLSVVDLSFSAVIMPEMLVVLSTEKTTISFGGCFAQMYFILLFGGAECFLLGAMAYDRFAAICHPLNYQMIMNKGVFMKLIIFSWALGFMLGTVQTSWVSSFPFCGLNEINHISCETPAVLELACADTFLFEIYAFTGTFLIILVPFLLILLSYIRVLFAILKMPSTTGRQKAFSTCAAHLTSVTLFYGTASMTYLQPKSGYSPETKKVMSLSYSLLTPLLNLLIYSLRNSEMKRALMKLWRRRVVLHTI
How it was run: as §1

[14] = biological target: T14, OR10A7 (Homo sapiens) (UniProt Q8NGE5)
T14 sequence (whole entry): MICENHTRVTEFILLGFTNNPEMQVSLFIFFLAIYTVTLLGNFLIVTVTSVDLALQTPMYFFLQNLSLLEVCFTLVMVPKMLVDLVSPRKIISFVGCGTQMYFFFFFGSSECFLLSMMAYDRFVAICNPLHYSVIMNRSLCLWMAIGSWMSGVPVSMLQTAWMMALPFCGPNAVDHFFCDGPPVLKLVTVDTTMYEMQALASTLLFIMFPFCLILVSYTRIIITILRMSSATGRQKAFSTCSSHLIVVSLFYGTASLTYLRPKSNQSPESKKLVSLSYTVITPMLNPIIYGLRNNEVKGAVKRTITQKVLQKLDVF
How it was run: as §1

[15] = biological target: T15, OR10AD1 (Homo sapiens) (UniProt Q8NGE0)
T15 sequence (whole entry): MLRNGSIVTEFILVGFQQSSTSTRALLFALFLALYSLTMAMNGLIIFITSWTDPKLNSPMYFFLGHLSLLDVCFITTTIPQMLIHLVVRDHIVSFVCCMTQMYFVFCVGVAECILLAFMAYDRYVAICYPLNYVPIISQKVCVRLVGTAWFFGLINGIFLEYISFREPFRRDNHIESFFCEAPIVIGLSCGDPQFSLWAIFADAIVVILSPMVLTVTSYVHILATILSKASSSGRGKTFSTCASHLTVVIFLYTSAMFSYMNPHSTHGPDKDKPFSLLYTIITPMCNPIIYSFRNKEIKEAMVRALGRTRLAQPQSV
How it was run: as §1

[16] = biological target: T16, OR10AG1 (Homo sapiens) (UniProt Q8NH19)
T16 sequence (whole entry): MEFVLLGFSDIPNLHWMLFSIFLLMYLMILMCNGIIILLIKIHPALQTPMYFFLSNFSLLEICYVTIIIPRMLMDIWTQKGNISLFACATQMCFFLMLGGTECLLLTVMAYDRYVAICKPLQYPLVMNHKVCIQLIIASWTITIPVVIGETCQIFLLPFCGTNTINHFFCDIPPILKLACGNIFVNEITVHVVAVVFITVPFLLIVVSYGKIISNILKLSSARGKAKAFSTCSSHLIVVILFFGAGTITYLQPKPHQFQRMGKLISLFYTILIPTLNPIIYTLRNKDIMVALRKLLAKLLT
How it was run: as §1

[17] = biological target: T17, OR10C1 (Homo sapiens) (UniProt Q96KK4)
T17 sequence (whole entry): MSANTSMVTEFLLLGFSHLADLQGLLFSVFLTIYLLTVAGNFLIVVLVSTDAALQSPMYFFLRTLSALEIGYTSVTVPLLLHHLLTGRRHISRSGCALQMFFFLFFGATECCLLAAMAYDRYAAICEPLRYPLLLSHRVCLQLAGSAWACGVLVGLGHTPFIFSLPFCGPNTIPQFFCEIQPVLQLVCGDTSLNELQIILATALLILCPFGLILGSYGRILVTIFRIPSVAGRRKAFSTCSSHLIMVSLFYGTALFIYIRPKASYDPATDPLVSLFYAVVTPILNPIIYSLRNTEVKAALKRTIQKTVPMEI
How it was run: as §1

[18] = biological target: T18, OR10D3 (Homo sapiens) (UniProt Q8NH80)
T18 sequence (whole entry): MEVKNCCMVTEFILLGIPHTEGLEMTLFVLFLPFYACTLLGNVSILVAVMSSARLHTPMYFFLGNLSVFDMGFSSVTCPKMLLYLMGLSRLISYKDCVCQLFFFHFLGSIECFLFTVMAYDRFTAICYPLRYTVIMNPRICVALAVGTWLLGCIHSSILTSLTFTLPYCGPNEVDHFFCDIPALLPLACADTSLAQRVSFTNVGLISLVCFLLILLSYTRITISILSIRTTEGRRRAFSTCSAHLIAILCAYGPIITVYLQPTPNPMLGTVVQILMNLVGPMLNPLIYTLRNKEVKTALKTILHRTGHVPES
How it was run: as §1

Measured: odorant receptor agonist call;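 note: active if original authors judged signal statistically different from baseline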

CC1=C(O)C(=O)OC1C (stereo not drawn)
inactive: all assays above
